Shown are actives, neighbours in structure and some others; about 1.5% of the full set was active somewhere.
APJ agonist: agonists of human apelin receptor APJ, primary screen, CHO-K1 cells, PathHunter beta-arrestin, luminescence; P35414; 0% DMSO wells, 100% apelin; activation, % at 20 µM; hit rate 0.11% among 330,000; AID 2520, 2010;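 active means activation more than six SD over the plate average, tested at 20 µM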;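 further: 0% = DMSO alone and 100% = apelin-13 at 10 nM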
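Material: CHO-K1 APJ beta-arrestin complementation cell line; Input: cell density 1000 per well; Incubation: compound stimulation 90 min at 25 °C, detection 60 min; Signal: luminescence from split beta-galactosidase complementation, Galacton Star/Emerald II substrate; Controls: DMSO-only wells as negative, 10 nM Apelin-13 as positive control.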
CCR6 antag: CCR6 receptor antagonists, primary screen, cell-based, CHO-K1, luminescence, beta-arrestin, uHTS. C-C chemokine receptor type 6 (Homo sapiens), P51684. CHO-K1 CCR6 PathHunter beta-arrestin, CCL20-stimulated. inhibition, % at 20 µM. hit rate 0.49% among 340,000;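 active means compounds whose inhibition of the agonist-driven luminescence signal at 20 µM reaches about 50%, limit read from the data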;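 further: cells stimulated with CCL20 at 14 nM final; plate controls were DMSO with CCL20 for no effect and DMSO without agonist for full effect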
Target sequence (P51684 whole entry, looked up): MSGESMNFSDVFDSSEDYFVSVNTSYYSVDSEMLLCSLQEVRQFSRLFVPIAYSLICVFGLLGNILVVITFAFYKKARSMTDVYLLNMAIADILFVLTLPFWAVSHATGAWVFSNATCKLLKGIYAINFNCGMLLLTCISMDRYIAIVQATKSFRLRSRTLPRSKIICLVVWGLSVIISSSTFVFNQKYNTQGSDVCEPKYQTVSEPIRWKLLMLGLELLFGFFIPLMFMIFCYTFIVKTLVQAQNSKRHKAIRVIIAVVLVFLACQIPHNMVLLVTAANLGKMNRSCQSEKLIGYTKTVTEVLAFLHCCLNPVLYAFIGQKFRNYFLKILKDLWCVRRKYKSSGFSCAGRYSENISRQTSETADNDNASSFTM
APJ antag: antagonists of human apelin receptor APJ, primary screen, CHO-K1 cells, beta-arrestin complementation, luminescence | P35414 | inhibition, % at 20 µM | hit rate 0.32% among 330,000;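 active means inhibition above about 40% at 20 µM, limit read from the data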;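 further: cells challenged with 10 nM apelin-13 agonist together with compound; plate controls were apelin-13 plus DMSO wells for no effect and DMSO wells lacking apelin-13 for full effect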
EBI2 block: EBI2 receptor antagonists, beta-arrestin recruitment, primary screen, cell-based, luminescence, 7a,25-OHC stimulation, uHTS; inhibition, % at 5 µM; G-protein coupled receptor 183 (Homo sapiens), P32249; AID 651636, 2012; 7a,25-OHC stimulated; hit rate 0.81% among 360,000; in the data active means inhibition above about 38%;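 further: enzyme fragment complementation signal reports receptor beta-arrestin coupling in cells; 0% = agonist plus DMSO wells and 100% = wells without agonist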
CXCR6 block: CXCR6 receptor inhibitors, primary screen, cell-based, beta-arrestin, luminescence, CHO-K1 PathHunter, 1536-well; C-X-C chemokine receptor type 6 (Homo sapiens), O00574; hit rate 0.36% among 360,000; inhibition, % at 20 µM; AID 602244, 2012; in the data active means inhibition above about 34%, passing the limit was not always enough;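 further: antagonist mode with CXCL16 agonist at 10 nM final; 0% = 10 nM CXCL16 with DMSO and 100% = unstimulated wells without agonist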
EBI2 antag conf: EBI2 antagonist hit retest, beta-arrestin, confirmation, cell-based, single concentration, luminescence, 7a,25-OHC stimulation | shares compounds with EBI2 block | 7a,25-OHC antagonism | inhibition, % at 5 µM | hit rate 29% among 2,400 | AID 651997, 2013;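 active means inhibition of at least 50%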
EBI2 agonist: EBI2 agonist activity of antagonist hits, confirmation, counter-screen for EBI2 antagonist project, cell-based, single concentration, agonist mode, luminescence; activation, % at 5 µM; AID 652000, 2013; shares compounds with EBI2 block; EBI2-expressing cells, 60 min; 0% vehicle, 100% 7α,25-dihydroxycholesterol control; 2,400 tested, under 10 active;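 active means activation of at least 50%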
bGal counter: E. coli beta-galactosidase enzyme inhibition, confirmation, counter-screen for EBI2 antagonist project, biochemical, luminescence, single concentration | shares compounds with EBI2 block | purified beta-galactosidase, luminescent Galacton Star, 15 min | inhibition, % at 5 µM | hit rate 1% among 2,400 | AID 652176, 2013;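 active means replicate-average signal at least 3 plate SD below neutral wells, shown as high inhibition, flagging enzyme-inhibiting false positives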;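 further: 0% = DMSO wells with enzyme and 100% = wells lacking enzyme; higher means stronger loss of beta-gal luminescence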
The depositor's hits bear a star; x = no result shown.

SMILES | APJ agonist | CCR6 antag | APJ antag | EBI2 block | CXCR6 block | EBI2 antag conf | EBI2 agonist | bGal counter
O=C(c1cccc(F)c1)N1CCN(C(=O)c2cc(-c3ccc(Cl)cc3Cl)on2)CC1 | -1 | 20 | 1 | 44* | 10 | 28 | -1 | -12
CCOC(=O)C1=CCN(S(=O)(=O)c2ccccc2Br)C1c1cccc(Cl)c1 (centres undefined) | x | x | x | 28 | 5 | x | x | x
CN(C)C(=O)CCc1ccc2c3c([nH]c2c1)[C@]1(CCc2ccccc2)[C@@H](C(=O)N2CCCCC2)C[C@H](CC(=O)NCc2cccc(C(F)(F)F)c2)C(=O)N1CC3 | x | 14 | x | 42* | 9 | 33 | -1 | -23
Nc1ncc(-c2ccccc2)c(-c2ccc(OCc3ccccc3)cc2O)n1 | -1 | 3 | -12 | 20 | 2 | x | x | x
CCCS(=O)(=O)NC(=O)C1(C)CCN(C(=O)c2ccco2)C1 (centres undefined) | x | x | x | -5 | 5 | x | x | x
CCn1c(SCc2ccccc2Cl)nc2nc3c(cc2c1=O)CCCC3 | x | 23 | x | 57* | 20 | 41 | 0 | 3
COc1cccc(/C=C/C(=O)N2CCN(S(=O)(=O)c3ccccc3)CC2)c1 | x | x | x | 90* | 2 | 63* | 0 | -16
S=C1NC[C@H](c2ccccc2)N1CCCCC1CCCCC1 | -4 | 25 | 2 | 46* | -7 | 33 | 0 | 7
CCN(CC)C(=O)CSc1nc2c(sc(=S)n2-c2ccccc2)c(=O)n1Cc1ccco1 | -3 | 27 | 5 | 57* | 14 | 37 | 0 | 8
Cc1ccc(S(=O)(=O)N2CCN(C(=O)c3cc(=O)c4ccccc4o3)CC2)cc1 | -2 | 11 | 14 | 46* | 0 | 39 | 1 | 9
COc1ccc2nc(C)cc(SCC(=O)N/N=C/c3cccc4ccccc34)c2c1 | -3 | 10 | 15 | 46* | -9 | 22 | 1 | 7
O=C(c1ccc(-n2cccc2)cc1)N1CCN(Cc2ccccc2)CC1 | -1 | 6 | 6 | 84* | -2 | 73* | -1 | -13
CCOC(=O)C1CCN(C(=O)CSc2ccc(Br)cc2)CC1 | -2 | 1 | -11 | 84* | 7 | 54* | 1 | 5
OC[C@@H]1CN(Cc2ccc(Cl)cc2)C[C@H](n2cnc3c(NC4CC4)ncnc32)O1 | x | x | x | 83* | -6 | 82* | -1 | -16
COc1ccc(CCC(=O)N2CCCC(Nc3ccc(C)c(C)c3)C2)cc1OC (centres undefined) | -5 | 14 | -3 | 6 | 5 | x | x | x
Clc1ccc(-c2nnc(CCc3ccccc3)o2)c(Cl)c1 | -7 | 21 | -11 | 55* | -1 | 41 | 1 | 1
Cc1ncnc(N)c1CCCNc1ccccc1 | x | 0 | x | 3 | -12 | x | x | x
Cc1ccc(C2CC(=O)C=C(Nc3ccc(Cl)cc3)C2)cc1 (centres undefined) | -2 | -3 | 0 | 75* | -5 | 64* | 3 | 6
Cc1ccc(OC(C)C(=O)Nc2cccc(S(=O)(=O)N3CCCCCC3)c2)cc1 (centres undefined) | x | x | x | 7 | 1 | x | x | x
O=C(C=Cc1ccccc1)c1ccc([N+](=O)[O-])cc1 | x | -1 | x | 7 | 1 | x | x | x
Cc1cccc(NC(=O)Nc2nnc([C@H]3C[C@H](O)[C@@H](CO)O3)s2)c1 | x | x | x | 1 | -3 | x | x | x
O=C(COC(=O)c1ccc(Cl)c([N+](=O)[O-])c1)NC1CCCC1 | -4 | 1 | 19 | -6 | -6 | x | x | x
C=CCn1c(=O)c2ccc(C(=O)NCc3ccccc3)cc2n(Cc2cccc(Cl)c2)c1=O | -4 | 26 | -3 | 55* | 12 | 45 | 2 | 2
C=C1C(=O)CC2=C1[C@](Cc1ccc(F)cc1)(C(=O)OC)N(C(=O)c1ccccc1)C2 | x | x | x | 3 | 5 | x | x | x
O=C(Cn1nc(C(F)F)cc1C(F)F)NNC(=S)Nc1ccc(F)cc1 | -2 | 12 | 19 | -10 | 12 | x | x | x
SMILES | APJ agonist | CCR6 antag | APJ antag | EBI2 block | CXCR6 block | EBI2 antag conf | EBI2 agonist | bGal counter
Cc1cc(Cl)ccc1Oc1ncnc2oc(-c3ccccc3)cc12 | -6 | 4 | -4 | 53* | -3 | 38 | 0 | 2
Cn1c(SCc2ccc([N+](=O)[O-])cc2)nnc1-c1ccncc1 | -2 | -4 | 10 | -4 | 2 | x | x | x
O=c1c2oc3ccccc3c2ncn1Cc1cccc(Cl)c1 | -4 | 4 | 9 | 48* | -4 | 10 | 1 | 5
Cc1ccccc1CS(=O)(=O)Cc1ccc(C(=O)NCCc2ccccc2)o1 | -3 | 17 | 4 | 37* | 11 | 28 | 0 | 2
Cc1nn(CC(=O)Nc2ccc(S(N)(=O)=O)cc2)c(=O)c2ccccc12 | -3 | 2 | 15 | -8 | -2 | x | x | x
C[C@H]1CN([C@@H](C)CO)S(=O)(=O)c2ccc(Br)cc2O[C@H]1CN(C)C(=O)Cc1ccccc1 | x | x | x | 1 | 0 | x | x | x
CCCCNC(=O)c1cc2cc(CC)ccc2[nH]1 | 0 | 14 | -6 | 4 | -8 | x | x | x
CCN1C(=O)[C@H]2[C@@H](c3ccc(C(F)(F)F)cc3)N[C@]3(CCCN(Cc4ccc(Cl)cc4)C3=O)[C@H]2C1=O | x | x | x | 0 | 0 | x | x | x
CCn1c2ccccc2c2nnc(SCc3ccccc3)nc21 | -4 | 22 | 3 | 8 | 8 | x | x | x
Nc1nc(CSc2ccc(Cl)cc2)nc(N2CCCCC2)n1 | -7 | 0 | -31 | 44* | -7 | 6 | 2 | 3
CCOC(=O)C1=CCN(S(=O)(=O)c2ccccc2C)C1c1cccc(Cl)c1 (centres undefined) | x | x | x | 61* | x | 44 | -1 | -12
CCN1CCN(C(=O)c2cc3c(s2)-c2c(C)cccc2OC3)CC1 | -3 | 8 | 12 | 91* | -1 | 78* | 1 | 7

From PubChem BioAssay
